Screening results (PubChem)
PLCg1 inh: PLC-gamma1 (human) inhibition, primary screen; P19174; purified PLC-gamma1, fluorogenic substrate, fluorescence; inhibition, % at 12.2 µM; 370,000 compounds, 0.84% hits; in the data active = inhibition above about 9.5%
ADAM17 inh: ADAM17 inhibition, QFRET primary screen. recombinant ADAM17, EDANS/DABCYL FRET peptide cleavage. 370,000 compounds, 0.83% hits. P78536. inhibition, % at 6.95 µM;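 active = inhibition above the mean of compounds lying between control limits plus 3 SD, set per campaign, cut at about 8.5% in these data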
Target sequence (P78536 215-824 limits assumed): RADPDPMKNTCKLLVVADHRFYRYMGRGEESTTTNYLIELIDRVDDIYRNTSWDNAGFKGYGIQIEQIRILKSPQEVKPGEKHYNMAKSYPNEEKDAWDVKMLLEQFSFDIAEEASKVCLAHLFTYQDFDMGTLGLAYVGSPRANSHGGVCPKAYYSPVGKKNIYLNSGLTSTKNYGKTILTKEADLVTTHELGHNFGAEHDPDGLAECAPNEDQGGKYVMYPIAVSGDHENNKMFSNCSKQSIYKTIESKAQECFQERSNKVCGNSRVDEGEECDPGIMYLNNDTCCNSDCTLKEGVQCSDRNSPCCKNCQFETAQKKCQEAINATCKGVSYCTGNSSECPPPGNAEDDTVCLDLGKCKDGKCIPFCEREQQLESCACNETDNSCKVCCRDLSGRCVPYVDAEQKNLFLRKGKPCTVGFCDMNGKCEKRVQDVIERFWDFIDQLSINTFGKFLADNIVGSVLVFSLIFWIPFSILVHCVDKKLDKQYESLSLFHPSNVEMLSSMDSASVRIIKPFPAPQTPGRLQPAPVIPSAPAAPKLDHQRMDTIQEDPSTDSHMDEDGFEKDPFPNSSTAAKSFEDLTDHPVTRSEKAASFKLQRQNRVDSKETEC
ADAM10 inh: ADAM10 inhibition, QFRET primary screen | O14672 | recombinant ADAM10, EDANS/DABCYL FRET peptide cleavage, 3 h | 370,000 compounds, 0.62% hits | inhibition, % at 7 µM;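 active = inhibition above a per-campaign cutoff equal to the mean of compounds falling between control-based bounds plus 3 SD, cut at about 20% in these data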
Tn6 DDE FP: DD(E)-Tn6 binding inhibition, primary FP screen; Fibrin DD(E) TRITC-Tn6 fluorescence polarization displacement; inhibition, % at 8.3 µM; 370,000 compounds, 0.21% hits;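 active = inhibition above a per-campaign cutoff: mean of compounds within control limits plus 3 SD, cut at about 15% in these data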
PLC-beta3 inh: blocks human PLC-beta3 enzyme activity. Q01970. Purified PLC-beta3, fluorogenic substrate, fluorescence. inhibition, % at 12.2 µM. 370,000 compounds, 0.18% hits; in the data active = inhibition above about 11%
DDE Tn7 FP inh: DD(E)-Tn7 binding inhibition, primary FP screen | inhibition, % at 8.3 µM | 370,000 compounds, 0.13% hits | FP displacement of FITC-Tn7 peptide from fibrin DD(E); 0% = median of compound wells per plate | P02675;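 active = inhibition above the mean of compounds falling within the control limits plus 3 SD of them, cut at about 14% in these data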
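System: human fibrin DD(E); quantity: Fibrin-DD(E) at 2 µM final; also added: fluorescent Tn7 probe at 0.1 µM; compound dosing: single nominal test concentration of 8.3 µM per compound; schedule: 10 min preincubation, 3 h with tracer, room temperature; detection: fluorescence polarization of the labelled Tn7 tracer; repeats: one replicate per compound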
Tn7 DDE conf: confirmation of inhibitors of Tn7 binding to human fibrin DD(E). shares compounds with DDE Tn7 FP inh. FP displacement of TRITC-Tn7 peptide from DD(E); 0% set at plate's compound-well median. inhibition, % at 8.3 µM. 460 compounds, 5% hits. AID 720628;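 active = inhibition above the campaign cutoff, the mean of compounds within control limits plus 3 SD, cut at about 14% in these data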;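 also: displacers lower polarization since freed probe rises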
Tn7 DDE ctr: counter-screen for inhibitors of Tn7 peptide binding to fibrin DD(E). shares compounds with DDE Tn7 FP inh. TRITC-Tn7 probe displacement, fluorescence polarization. inhibition, % at 8.3 µM. 460 compounds, 3% hits. AID 720633;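 active = inhibition above the cutoff, the mean of compounds lying between the control bounds plus 3 SD of those compounds, cut at about 17% in these data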
Of the large screens only hits and unclear results are named; the others gave an inactive call (follow-up assays come after a bar, where shown). Sampled rows, rich in hits. Any-hit rate of the full collection: about 2.3%.

COC(=O)C1=C(c2cccc(C#N)c2)C[C@@H]2CC[C@H]1N2C(=O)NCc1cc(C)oc1C(F)(F)F	none
CC(=O)N1c2ccccc2C(c2ccccc2)=NCC1C(=O)NC1CCCCC1 (stereo not drawn)	none
BrCCc1ccccc1	none
CC(=O)NCC1=C(c2ccc(S(C)(=O)=O)cc2)C[C@@H]2CC[C@H]1N2CCOc1ccccc1	none
CN1CN(c2ccccc2)C2(CCN(CCCSc3ccccc3NC(=O)/C=C/c3ccccc3)CC2)C1=O	ADAM17 inh 14
Clc1cccc(N2Cc3cc(-c4ccccc4)ccc3-n3nncc3C2)c1	PLCg1 inh 12
c1ccc(Cn2nnnc2C2CN=C(c3ccccc3)c3ccccc3N2)cc1 (stereo not drawn)	none
C[C@H]1CN([C@@H](C)CO)C(=O)CCCn2cc(nn2)CO[C@@H]1CN(C)C(=O)Oc1cccc2ccccc12	none
CN(c1ccc(O)cc1)c1ccc([N+](=O)[O-])c2nonc12	none
CC1(C)CN(S(=O)(=O)OCC(Cl)(Cl)Cl)C(=O)N1	PLCg1 inh 9.8
COC(=O)C1=C(c2ccc(F)cc2OCc2ccccc2)C[C@@H]2CC[C@H]1N2C(=O)NCc1ccc2c(c1)OCO2	ADAM10 inh 22
COc1ccc(-n2c(O)c(C=Nc3c(C)n(C)n(-c4ccccc4)c3=O)c(=O)[nH]c2=O)cc1	Tn6 DDE FP 17
COC(=O)C1=C(c2ccc(-c3ccccc3)c(F)c2)C[C@@H]2CC[C@H]1N2C(=O)NCc1cc(C)oc1C(F)(F)F	PLCg1 inh 10.0
CC(C)(C)NC(=S)N1Cc2ccccc2-n2nncc2C1	PLCg1 inh 13
C[C@@H]1CNCCN1c1ccc(N2CC[C@H](O)C2)c(C#N)c1	none
Cc1cc2c(C(C)C)c(O)c(O)c(C=O)c2c(O)c1-c1c(C)cc2c(C(C)C)c(O)c(O)c(C=O)c2c1O	ADAM17 inh 12, ADAM10 inh 41
FC(F)(F)c1cccc(NC2=NCCCS2)c1	DDE Tn7 FP inh 14 | Tn7 DDE conf inactive | Tn7 DDE ctr inactive
CC(C)(C)n1nnnc1C1CN=C(c2ccccc2)c2ccccc2N1 (stereo not drawn)	none
Cc1cc(N2CCNC[C@@H]2C)ccc1N1CCN[C@@H](C)C1	none
C=CCn1c(O)c(C=NC2CCN(Cc3ccccc3)CC2)c(=O)[nH]c1=O	none
Clc1cccc(N2Cc3cc(N4CCOCC4)ccc3-n3nncc3C2)c1	none
CSc1nc(N)c(N=Nc2ccc([As](=O)(O)O)cc2)c(=O)[nH]1	ADAM17 inh 9.1
Brc1ccccc1	PLC-beta3 inh 11
COC(=O)C1C(c2ccc(Cl)cc2)CC2CCC1N2C (stereo not drawn)	none
COC(=O)C[C@]1(C(=O)OC)CN(C#N)N(c2ccc(Cl)cc2)C12c1ccccc1-c1ccccc12	ADAM10 inh 31
COC(=O)[C@@H]1[C@@H](C(=O)OC)C2(c3ccccc3-c3ccccc32)N(c2ccc(Cl)cc2)N1C#N	none
O=c1[nH]c(=O)n(CCC2=CCCCC2)c(O)c1C=NC1CCN(Cc2ccccc2)CC1	ADAM17 inh 8.9
Nc1ccc2nonc2c1[N+](=O)[O-]	DDE Tn7 FP inh 20 | Tn7 DDE conf inactive | Tn7 DDE ctr inactive
COc1cccc(-n2c(O)c(C=Nc3c(C)n(C)n(-c4ccccc4)c3=O)c(=O)[nH]c2=O)c1	none
C[C@]12CC[C@@H](O)C[C@@H]1CC[C@@H]1[C@@H]2CC[C@]2(C)C(=O)CC[C@@H]12	DDE Tn7 FP inh 16
C=CC1C[N+]2(C)CCC1CC2C(O)c1ccnc2ccccc12 (stereo not drawn)	none
COC(=O)C1=C(c2ccc(F)cc2F)C[C@@H]2CC[C@H]1N2C(=O)NCc1ccc(F)cc1	ADAM10 inh 76
